Source: PubChem BioAssay AID488934 (Broad Institute, 2010)
Records with an inconclusive call do not appear. The source made the active and inactive calls.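 How the source made its calls: active means compounds raising caspase signal whose fitted AC50 lies at or below the top valid dose tested; inconclusive means flat curve at 30 to 70 percent activity, or a poor fit; inactive means the rest.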

Test system: not listed separately
Assay: caspase-3/7 activation in A1-dependent Mel501 cells, dose response, A1 (Bcl2A1) inhibitor project, cell-based, human Mel501, dry powder (AID 488934)
Conditions: Mel501 melanoma cells, caspase-3/7 Glo luminescence, 6 h; at 135 µM (top of the series)
In short: (§1)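 Signal: luminescence from DEVD-linked luciferin caspase-3/7 substrate; Assay system: Mel501 cells, human; Amount: 2500 Mel501 cells per well, seeded one day before compound; Medium: RPMI-1640 growth medium with 10% FBS, TSA added at seeding; Incubation: 6 h compound at 37 °C, 1 h reagent at room temperature.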
In the case of `CC(=O)N[C@H]1[C@H](O[C@H]2CC[C@@]3(C)C(CC[C@]4(C)C3CC=C3[C@@H]5CC(C)(C)CC[C@]5(C(=O)OC5OCC(O)C(O)C5O)C(O)C[C@]34C)C2(C)C)O[C@H](COC2OCC(O)C(OC3OCC(O)C(O)C3O)C2O)[C@@H](O[C@@H]2O[C@@H](C)[C@H](O)[C@@H](O)[C@H]2O[C@@H]2O[C@@H](C)[C@H](O)[C@@H](O)[C@H]2O)[C@@H]1O` (stereo partly drawn), the caspase activation is reported as -0.618% (inactive).

Same assay, conditions: Mel501 melanoma cells, caspase-3/7 Glo luminescence, 6 h; at 150 µM (top of the series)
With `C=C1[C@@H](C)[C@H]2[C@H](Cc3ccccc3)NC(=O)[C@]23[C@H](OC(C)=O)/C=C/[C@](C)(O)C(=O)[C@@H](C)C/C=C/[C@H]3[C@@H]1O` the caspase activation was 0.757% (inactive).
In the case of `COc1cc(/C=C(/C#N)c2nc3ccccc3[nH]2)ccc1OCC(=O)Nc1ccccc1C(C)C`, the caspase activation is reported as 1.07% (inactive).
For `CCc1cc2c(=O)c(-c3cnn(-c4ccccc4)c3)c(C)oc2cc1OCC(=O)Nc1cccc(C)c1`, the caspase activation was 0.716% (inactive).
With `COc1cccc(C(=O)C(C#N)=C(SC)SC)c1` the caspase activation was -0.394% (inactive).
With `Cc1ccc(CS(=O)(=O)c2ncc(Cl)c(C(=O)Nc3nnc(C(C)C)s3)n2)cc1` the caspase activation was -1.79% (inactive).
In the case of `C=C1[C@@H](C)[C@H]2[C@H](Cc3ccccc3)NC(=O)[C@]23OC(=O)/C=C\[C@H](O)CCC[C@@H](C)C/C=C/[C@H]3[C@@H]1O`, the caspase activation is reported as 0.77% (inactive).
With `CC(C)(C)n1nc(-c2ccc(Cl)cc2)c2c(N)ncnc21` the caspase activation was 2.25% (inactive).
With `Nc1nc(F)nc2c1ncn2[C@@H]1O[C@H](CO)[C@@H](O)[C@H]1O` the caspase activation was 0.438% (inactive).
With `CCc1nnc(NC(=O)c2nc(S(=O)(=O)Cc3ccccc3)ncc2Cl)s1` the caspase activation was -0.521% (inactive).
In the case of `CCOC(=O)CSC1=N/C(=C/c2ccc(-n3cncn3)cc2)C(=O)N1C(C)=O`, the caspase activation is reported as 0.822% (inactive).
In the case of `CCSc1nnc(NC(=O)c2nc(S(=O)(=O)Cc3ccc(F)cc3)ncc2Cl)s1`, the caspase activation is reported as -2.12% (inactive).
In the case of `Cc1cccc(CS(=O)(=O)c2ncc(Cl)c(C(=O)Nc3nnc(C(C)C)s3)n2)c1`, the caspase activation is reported as -1.69% (inactive).
In the case of `Cn1c(=NC(=O)CCl)sc2ccccc21`, the caspase activation is reported as 0.601% (inactive).
In the case of `C/C1=C/C(=O)O[C@@H]2C[C@@H](CC[C@H](C)/C=C\CC1)O[C@@](O)(C1CSC(=O)N1)C2` (stereo partly drawn), the caspase activation is reported as 0.0337% (inactive).
For `O=C(CCl)N=c1sccn1Cc1ccccc1Cl`, the caspase activation was 2.16% (inactive).
In the case of `O=C(Oc1cccc(/C=N/Nc2nc(Nc3ccccc3)nc(N3CCOCC3)n2)c1)c1ccco1`, the caspase activation is reported as 0.28% (inactive).

Test system: Mel501 melanoma cells, caspase-3/7 Glo luminescence, 6 h
Assay: as above
Conditions: not given
In short: as §1
`COc1ccc(N(C(=O)CCl)C(C(=O)NCCc2ccccc2)c2cccs2)cc1Cl` (stereo not drawn) gave an AC50 of 30.1 µM.
With `Cc1ccc(Sc2c([N+](=O)[O-])c(=O)n(C)c3ccccc23)cc1` the AC50 was 69.7 µM.
For `Cc1cc(C(=O)CCl)c(C)n1CCc1ccc(Cl)cc1`, the AC50 was 17.8 µM.
With `Cc1c(C=O)c(C=O)c(C)n1Cc1ccccc1` the AC50 was > 150 µM (inactive).
In the case of `Cc1cccc(NC(=O)/C(C#N)=C/c2cn(CC(=O)NCc3ccco3)c3ccccc23)c1`, the AC50 is reported as > 150 µM (inactive).
In the case of `Cc1c(CCOC(=O)c2ccc(N3CCOCC3)c([N+](=O)[O-])c2)sc[n+]1CC#N`, the AC50 is reported as 18.8 µM.
